Experimental findings from ChEMBL document CHEMBL5532751, “Identification of chalcone analogues as anti-inflammatory agents through the regulation of NF-κB and JNK activation” (RSC Med Chem, 2024) are described below.

pIC50: −log10 of the molar value. Active and inactive are the calls of the source. No cut-off for these calls is given here.

In data set [1] the test system is RAW264.7. Briefly: Antiinflammatory activity in LPS-induced mouse RAW264.7 cells assessed as inhibition of NO production at 20 uM preincubated for 2 hrs followed by LPS stimulation for 24 hrs by Griess reagent based assay. Format: functional, cell-based. The note with it: time 26.0 hrs. The essentials:
(§1)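 Cells at 100 000 per well, grown 36 h in DMEM with 10% heat-inactivated FBS at 37 °C, 5% CO2. Pretreated 2 h with compound (20 μM in the screen), then LPS 1 μg mL−1 for 24 h. Supernatant mixed with Griess reagent, absorbance read at 540 nm, nitrite read from a sodium nitrite standard curve. Expressed as % of LPS control; ≥3 independent experiments, each in triplicate.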

Data set [2] has as its system RAW264.7. Briefly: Antiinflammatory activity in LPS-induced mouse RAW264.7 cells assessed as inhibition of PGE2 production preincubated for 2 hrs followed by LPS stimulation for 24 hrs by ELISA method. Format: functional, cell-based. A general note: In an ELISA, binding on a coated surface is turned into a signal by an enzyme label.
In data set [3] the test system is RAW264.7. The data set can be described thus: Antiinflammatory activity in LPS-induced mouse RAW264.7 cells assessed as downregulation of TNF-alpha mRNA expression level preincubated for 2 hrs followed by LPS stimulation for 6 hrs by RT-qPCR analysis. The note with it: dose 5-20 µM, time 8.0 hrs. Format: functional, cell-based. The essentials: (§2)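 RAW264.7 cells pretreated 2 h with compound at 5, 10 or 20 μM or vehicle, then LPS 1 μg mL−1 for 6 h. Total RNA extracted and target mRNAs quantified by RT-qPCR, normalized to β-actin mRNA. Mean ± SD of three independent experiments.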
(Quantitative PCR measures a nucleic acid by following its amplification.)

Data set [4] has as its system RAW264.7. Briefly: Cytotoxicity against mouse RAW264.7 cells assessed as cell survival at 20 uM incubated for 4 hrs by CCK-8 method. The settings on record: raw264.7, 4 h. It counts as toxicity, cell-based. The essentials: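 RAW 264.7 cells seeded at 20 000 per well, grown 24 h at 37 °C, exposed to compound for 4 h. CCK-8 (WST-8) reagent then added for 50 min at 37 °C, absorbance read at 450 nm. Survival = (test − blank)/(untreated medium control − blank) × 100%, blank being medium without cells.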
Background: Formazan colour is commonly taken as a measure of viable cells.

In data set [5] the test system is RAW264.7. The data set can be described thus: Antiinflammatory activity in LPS-induced mouse RAW264.7 cells assessed as downregulation of IL-6 mRNA expression level preincubated for 2 hrs followed by LPS stimulation for 6 hrs by RT-qPCR analysis. Format: functional, cell-based. The note with it: dose 5-20 µM, time 8.0 hrs. The method, boiled down: as §2
Data set [6] deals with RAW264.7. The data set can be described thus: Antiinflammatory activity in LPS-induced mouse RAW264.7 cells assessed as inhibition of IL-6 release preincubated for 2 hrs followed by LPS stimulation for 24 hrs by ELISA method. Format: functional, cell-based. The note with it: for Activity: dose 2.5-40 µM, time 26.0 hrs. The method, boiled down: (§3)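 RAW264.7 macrophages pretreated 2 h with compound at 2.5, 5, 10, 20 and 40 μM, then LPS 1 μg mL−1 for 24 h. Cytokine in supernatant measured with commercial ELISA kits per the manufacturers' protocols. IC50 derived from the dose series. Mean ± SD.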

Data set [7] concerns RAW264.7. Briefly: Inhibition of NF-kB signaling activation in LPS-induced mouse RAW264.7 cells assessed as downregulation of p65 phosphorylation preincubated for 2 hrs followed by LPS addition for 2 hrs by Western blot analysis. It counts as cell-based. The settings on record: dose 10-40 µM, time 4.0 hrs. The method, boiled down: (§4)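 RAW264.7 macrophages pretreated 2 h with vehicle (DMSO) or compound at 10, 20 or 40 μM, then LPS 1 μg mL−1 for 2 h. p-p65 and p-JNK detected by Western blot, normalized to β-actin and to total p65 or JNK. Optical density expressed as % of control; mean ± SEM of at least three independent experiments.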

Data set [8] has as its system RAW264.7. Briefly: Antiinflammatory activity in LPS-induced mouse RAW264.7 cells assessed as inhibition of TNF-alpha release preincubated for 2 hrs followed by LPS stimulation for 24 hrs by ELISA method. It counts as functional, cell-based. The note with it: for Activity: dose 2.5-40 µM, time 26.0 hrs. The method, boiled down:
as §3

Data set [9] deals with RAW264.7. The data set can be described thus: Antiinflammatory activity in LPS-induced mouse RAW264.7 cells assessed as inhibition of iNOS activity preincubated for 2 hrs followed by LPS stimulation for 24 hrs by ELISA method. Format: functional, cell-based.
Data set [10] relates to RAW264.7. The data set can be described thus: Antiinflammatory activity in LPS-induced mouse RAW264.7 cells assessed as downregulation of IL-1beta mRNA expression level preincubated for 2 hrs followed by LPS stimulation for 6 hrs by RT-qPCR analysis. Format: functional, cell-based. The settings on record: dose 5-20 µM, time 8.0 hrs. The method, boiled down: as §2
In data set [11] the test system is RAW264.7. The data set can be described thus: Inhibition of JNK signaling activation in LPS-induced mouse RAW264.7 cells assessed as downregulation of JNK phosphorylation preincubated for 2 hrs followed by LPS addition for 2 hrs by Western blot analysis. It counts as cell-based. The note with it: dose 10-40 µM, time 4.0 hrs. The essentials:
as §4

Data set [12] relates to RAW264.7. The data set can be described thus: Antiinflammatory activity in LPS-induced mouse RAW264.7 cells assessed as downregulation of iNOS mRNA expression level preincubated for 2 hrs followed by LPS stimulation for 6 hrs by RT-qPCR analysis. Format: functional, cell-based. The note with it: dose 5-20 µM, time 8.0 hrs. The method, boiled down: as §2
The test system of data set [13] is RAW264.7. Briefly: Antiinflammatory activity in LPS-induced mouse RAW264.7 cells assessed as decrease in COX-2 protein level at 10 to 40 uM preincubated for 2 hrs followed by LPS stimulation for 24 hrs by Western blot analysis. Format: functional, cell-based. The settings on record: dose 10-40 µM, time 26.0 hrs. The essentials: (§5)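 RAW264.7 cells given compound at 10, 20 or 40 μM, then LPS (1 μg mL−1). Lysis in 1% Triton X-100 buffer with phosphatase and protease inhibitors, 30 min on ice. Protein quantified by BCA, run on 10% SDS-PAGE, transferred to PVDF. Primary antibody overnight at 4 °C, HRP secondary 2 h at room temperature, ECL detection. β-Actin as loading control. Mean ± SD, n = 3.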

Data set [14] relates to RAW264.7. Briefly: Antiinflammatory activity in LPS-induced mouse RAW264.7 cells assessed as inhibition of IL-1beta release preincubated for 2 hrs followed by LPS stimulation for 24 hrs by ELISA method. The settings on record: for Activity: dose 2.5-40 µM, time 26.0 hrs. Format: functional, cell-based. The method, boiled down:
as §3

Data set [15] has as its system RAW264.7. The data set can be described thus: Antiinflammatory activity in LPS-induced mouse RAW264.7 cells assessed as decrease in iNOS protein level at 10 to 40 uM preincubated for 2 hrs followed by LPS stimulation for 24 hrs by Western blot analysis. It counts as functional, cell-based. The note with it: dose 10-40 µM, time 26.0 hrs. The method, boiled down: as §5

The test system of data set [16] is RAW264.7. Briefly: Antiinflammatory activity in LPS-induced mouse RAW264.7 cells assessed as downregulation of COX-2 mRNA expression level preincubated for 2 hrs followed by LPS stimulation for 6 hrs by RT-qPCR analysis. It counts as functional, cell-based. The note with it: dose 5-20 µM, time 8.0 hrs. The method, boiled down: as §2
The subject of data set [17] is RAW264.7. Briefly: Antiinflammatory activity in LPS-induced mouse RAW264.7 cells assessed as inhibition of NO production preincubated for 2 hrs followed by LPS stimulation for 24 hrs by Griess reagent based assay. Format: functional, cell-based. The essentials:
as §1

The subject of data set [18] is RAW264.7. Briefly: Antiinflammatory activity in LPS-induced mouse RAW264.7 cells assessed as reduction in NO production at 20 uM preincubated for 2 hrs followed by LPS stimulation for 24 hrs by Griess reagent based assay. Format: functional, cell-based. The settings on record: time 26.0 hrs. The method, boiled down:
as §1

The test system of data set [19] is RAW264.7. Briefly: Inhibition of ROS production in LPS-induced mouse RAW264.7 cells preincubated for 2 hrs followed by LPS stimulation for 24 hrs by Real-time single cell multi-mode analyzer. It counts as functional, cell-based. The settings on record: dose 10-40 µM, time 26.0 hrs. The method, boiled down:
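Cells on confocal dishes at 100 000 per well for 36 h, pretreated 2 h with compound at 10, 20 or 40 μM, then LPS 1 μg mL−1 for 24 h. Loaded with 50 μM H2DCFDA in PBS for 30 min in the dark. ROS read per cell on a real-time single-cell multi-mode analyzer. Mean ± SD.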

With `COc1ccc(C(=O)CCc2ccc(OC)c(OC)c2)cc1`, the outcome with RAW264.7 [1] was inactive.
Consider `COc1ccc(C(=O)/C=C/c2cc(OC)c(OC)c(OC)c2)cc1OC`, for which the pIC50 (usually the negative decadic logarithm of the IC50, by convention in mol/L) in the data set with RAW264.7 [2] is 5.40; in the data set on RAW264.7 [6], 5.68; in the data set with RAW264.7 [8], 5.10; in the data set with RAW264.7 [9] it was 5.34; in the data set with RAW264.7 [14], 4.91. In addition, the Activity entry was “Dose-Dependent Effect” in the data set with RAW264.7 [3]; “Non-Toxic” with RAW264.7 [4]; “Dose-Dependent Effect” with RAW264.7 [5]; “Dose-Dependent Effect” with RAW264.7 [6]; “Dose-Dependent Effect” in the data set with RAW264.7 [8]; “Dose-Dependent Effect” with RAW264.7 [10]. The Activity entry with RAW264.7 [12], with RAW264.7 [14] and in the data set with RAW264.7 [16] was “Dose-Dependent Effect” throughout. For the same compound, the inhibition result in the data set on RAW264.7 [7] and in the data set on RAW264.7 [11] was “Dose-Dependent Effect” in each case. The result in the data set with RAW264.7 [13] and in the data set with RAW264.7 [15] was Active.
On to `COc1cc(CCC(=O)c2ccc(F)c(C)c2)cc(OC)c1OC`, for which the outcome with RAW264.7 [1] was inactive.
For `COc1ccc(CCC(=O)c2ccc(O)cc2)c(OC)c1`, the inhibition entry with RAW264.7 [1] was “inactive”.
For the compound `COc1ccc(/C=C/C(=O)c2cc(OC)c(OC)c(OC)c2)cc1OC`, the pIC50 with RAW264.7 [2] was 5.02; with RAW264.7 [6], 5.08; in the data set with RAW264.7 [17], 5.12; in the data set on RAW264.7 [8] it was 5.15; in the data set with RAW264.7 [9] it was 4.92; in the data set with RAW264.7 [14] it was 5.00. Moreover, the Activity entry is “Dose-Dependent Effect” with RAW264.7 [3]; “Non-Toxic” in the data set on RAW264.7 [4]; “Dose-Dependent Effect” with RAW264.7 [5]; “Dose-Dependent Effect” in the data set with RAW264.7 [6]; “Dose-Dependent Effect” in the data set on RAW264.7 [17] (dose 2.5-40 µM, time 26.0 hrs); “Dose-Dependent Effect” with RAW264.7 [8]. Further, the Activity result in the data set with RAW264.7 [10], with RAW264.7 [12], with RAW264.7 [14] and in the data set on RAW264.7 [16] was “Dose-Dependent Effect” throughout. Also, the inhibition result in the data set with RAW264.7 [7], in the data set with RAW264.7 [19] and in the data set on RAW264.7 [11] was “Dose-Dependent Effect” in each case. Also, the outcome in the data set on RAW264.7 [18], in the data set with RAW264.7 [13] and in the data set with RAW264.7 [15] was Active.
